Here are results for nine compounds from ChEMBL document CHEMBL1144594, “Synthesis and biological evaluation of 4-amino derivatives of benzimidazoquinoxaline, benzimidazoquinoline, and benzopyrazoloquinazoline as potent IKK inhibitors” (Bioorg Med Chem Lett, 2007).

Active and inactive are the calls of the source. The rule behind the calls is not given here.

Test [1] deals with T1, Inhibitor of nuclear factor kappa-B kinase subunit alpha (Homo sapiens, UniProt O15111).
T1 sequence (O15111 whole entry): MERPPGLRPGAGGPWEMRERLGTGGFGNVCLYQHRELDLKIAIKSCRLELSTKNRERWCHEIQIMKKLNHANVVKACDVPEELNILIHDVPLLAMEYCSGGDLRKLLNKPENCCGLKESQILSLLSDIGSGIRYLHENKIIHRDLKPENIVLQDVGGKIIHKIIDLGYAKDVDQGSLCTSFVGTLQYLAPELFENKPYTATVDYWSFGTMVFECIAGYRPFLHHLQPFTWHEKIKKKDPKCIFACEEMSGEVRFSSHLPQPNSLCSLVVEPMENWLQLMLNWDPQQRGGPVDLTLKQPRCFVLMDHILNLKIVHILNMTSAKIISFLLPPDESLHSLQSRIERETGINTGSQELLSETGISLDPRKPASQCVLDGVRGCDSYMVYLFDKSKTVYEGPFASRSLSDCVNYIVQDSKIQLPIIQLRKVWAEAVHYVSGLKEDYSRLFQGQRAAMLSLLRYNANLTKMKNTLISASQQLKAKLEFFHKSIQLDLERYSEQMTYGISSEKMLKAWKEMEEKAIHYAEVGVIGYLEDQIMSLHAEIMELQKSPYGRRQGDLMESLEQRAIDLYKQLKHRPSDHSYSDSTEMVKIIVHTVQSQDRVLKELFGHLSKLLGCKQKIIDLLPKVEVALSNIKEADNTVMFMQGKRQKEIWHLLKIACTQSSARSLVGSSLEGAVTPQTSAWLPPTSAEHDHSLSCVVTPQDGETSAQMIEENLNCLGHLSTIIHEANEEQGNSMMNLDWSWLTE
Briefly: Inhibition of IKK1. The procedure, abridged:
(§1)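 Enzyme (IKK-2 or IKK-1, typically 0.5 µg/mL final) added at 30 °C to 50 µg/mL GST-IκBα substrate and 20 µM ATP. Read-out is GST-IκBα phosphorylation. IC50 is from a single experiment.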

The target in test [2] is T2, Inhibitor of nuclear factor kappa-B kinase subunit beta (Homo sapiens, UniProt O14920).
T2 sequence (O14920 whole entry): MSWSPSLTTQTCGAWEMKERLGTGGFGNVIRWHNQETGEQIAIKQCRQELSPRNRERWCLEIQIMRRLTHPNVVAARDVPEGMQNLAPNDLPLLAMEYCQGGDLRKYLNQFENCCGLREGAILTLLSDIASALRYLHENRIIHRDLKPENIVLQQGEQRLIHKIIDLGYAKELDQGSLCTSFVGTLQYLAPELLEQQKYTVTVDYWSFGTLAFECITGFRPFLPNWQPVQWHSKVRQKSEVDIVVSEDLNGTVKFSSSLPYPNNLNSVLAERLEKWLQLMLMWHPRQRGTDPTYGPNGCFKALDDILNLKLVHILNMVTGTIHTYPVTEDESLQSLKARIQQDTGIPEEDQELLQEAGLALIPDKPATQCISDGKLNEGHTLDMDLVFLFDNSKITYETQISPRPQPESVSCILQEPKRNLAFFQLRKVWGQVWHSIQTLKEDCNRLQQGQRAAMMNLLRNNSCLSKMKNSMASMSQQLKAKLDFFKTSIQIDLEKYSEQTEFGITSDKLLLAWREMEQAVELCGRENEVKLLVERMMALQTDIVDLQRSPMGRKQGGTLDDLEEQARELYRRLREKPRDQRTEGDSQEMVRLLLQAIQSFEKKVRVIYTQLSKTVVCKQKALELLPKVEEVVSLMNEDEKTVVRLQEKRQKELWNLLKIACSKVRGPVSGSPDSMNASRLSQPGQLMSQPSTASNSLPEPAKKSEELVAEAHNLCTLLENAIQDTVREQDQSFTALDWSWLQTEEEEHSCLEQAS
Briefly: Inhibition of LPS-induced TNFalpha secretion in THP1 cells. The test is classed as functional, cell-based, THP-1.

Test [3] addresses T2, Inhibitor of nuclear factor kappa-B kinase subunit beta. Briefly: Inhibition of IKK2. The procedure, abridged:
as §1

The test system of test [4] is Mus musculus. Briefly: Reduction of LPS-induced serum TNFalpha levels in BALB/c mouse at 10 mg/kg, po relative to control. The test is classed as functional. The arrangement: scale not given: the % may be the effect or the level left. The procedure, abridged:
(§2)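 Female BALB/c mice, 6–8 weeks old, got inhibitor in 0.2 mL aqueous solution by oral gavage. One hour later they were challenged ip with 1 µg E. coli O111:B4 LPS in 500 µL PBS. Serum was taken 90 min after challenge and TNF-α measured by EIA. Inhibition is relative to vehicle-only LPS-challenged controls.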

For the next test, the species on record is Homo sapiens. Briefly: Selectivity for human IKK2 over human IKK1.
The target in test [5] is T3, Tyrosine-protein kinase ITK/TSK (Homo sapiens) (UniProt Q08881).
T3 sequence (whole entry): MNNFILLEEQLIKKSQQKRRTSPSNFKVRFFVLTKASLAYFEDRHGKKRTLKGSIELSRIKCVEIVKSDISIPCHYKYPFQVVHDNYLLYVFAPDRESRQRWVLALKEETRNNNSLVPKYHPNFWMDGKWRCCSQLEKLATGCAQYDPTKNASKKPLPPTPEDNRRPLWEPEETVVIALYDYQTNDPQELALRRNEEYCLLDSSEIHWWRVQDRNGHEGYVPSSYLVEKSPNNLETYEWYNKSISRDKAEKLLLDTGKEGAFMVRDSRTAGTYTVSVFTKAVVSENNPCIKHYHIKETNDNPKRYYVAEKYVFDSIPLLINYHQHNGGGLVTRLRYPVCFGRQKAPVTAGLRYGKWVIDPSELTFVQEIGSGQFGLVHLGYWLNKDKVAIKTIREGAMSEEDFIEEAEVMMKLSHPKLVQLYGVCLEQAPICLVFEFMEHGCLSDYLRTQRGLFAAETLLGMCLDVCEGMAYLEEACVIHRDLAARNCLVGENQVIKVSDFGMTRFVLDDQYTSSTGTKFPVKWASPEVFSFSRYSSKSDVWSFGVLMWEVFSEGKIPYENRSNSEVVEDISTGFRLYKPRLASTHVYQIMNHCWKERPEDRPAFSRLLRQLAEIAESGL
Briefly: Inhibition of EMT at 50 uM.

Test [6] deals with Mus musculus. Briefly: Reduction of LPS-induced serum TNFalpha levels in BALB/c mouse at 100 mg/kg, po relative to control. The test is classed as functional, organism-based. On the set-up: dose 100 mg/kg. The procedure, abridged: as §2
The target of test [7] is Tyrosine-protein kinase Lck (Homo sapiens) (UniProt P06239). Put plainly: Inhibition of LCK at 50 uM.
The target of test [8] is T4, Inhibitor of nuclear factor kappa-B kinase subunit epsilon (Homo sapiens) (UniProt Q14164).
T4 sequence (whole entry): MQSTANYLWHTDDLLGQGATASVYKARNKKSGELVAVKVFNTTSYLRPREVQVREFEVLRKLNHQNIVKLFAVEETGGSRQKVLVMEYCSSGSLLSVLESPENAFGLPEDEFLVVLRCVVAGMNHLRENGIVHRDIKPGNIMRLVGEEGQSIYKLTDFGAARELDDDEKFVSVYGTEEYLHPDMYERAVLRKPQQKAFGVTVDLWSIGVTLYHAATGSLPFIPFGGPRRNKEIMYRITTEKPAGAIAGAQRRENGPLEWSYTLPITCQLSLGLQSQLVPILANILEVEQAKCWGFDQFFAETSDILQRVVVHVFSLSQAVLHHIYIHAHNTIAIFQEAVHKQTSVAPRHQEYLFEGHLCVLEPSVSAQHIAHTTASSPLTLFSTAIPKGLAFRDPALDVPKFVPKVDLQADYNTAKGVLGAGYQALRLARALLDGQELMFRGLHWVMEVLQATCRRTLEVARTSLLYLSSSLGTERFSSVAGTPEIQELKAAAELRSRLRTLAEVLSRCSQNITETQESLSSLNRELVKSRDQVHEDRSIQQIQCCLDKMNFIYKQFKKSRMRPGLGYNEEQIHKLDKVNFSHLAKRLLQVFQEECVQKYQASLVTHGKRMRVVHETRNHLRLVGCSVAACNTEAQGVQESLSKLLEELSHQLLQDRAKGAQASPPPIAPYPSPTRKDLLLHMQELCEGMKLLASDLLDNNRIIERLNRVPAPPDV
Briefly: Inhibition of IKKepsilon at 50 uM.

The test system of test [9] is Mus musculus. Put plainly: Reduction of LPS-induced serum TNFalpha levels in BALB/c mouse at 30 mg/kg, po relative to control. The test is classed as functional. The arrangement: scale not given: the % may be the effect or the level left. In a few lines:
as §2

Tyrosine-protein kinase Lck (Homo sapiens), sequence (P06239 2-509 limits assumed): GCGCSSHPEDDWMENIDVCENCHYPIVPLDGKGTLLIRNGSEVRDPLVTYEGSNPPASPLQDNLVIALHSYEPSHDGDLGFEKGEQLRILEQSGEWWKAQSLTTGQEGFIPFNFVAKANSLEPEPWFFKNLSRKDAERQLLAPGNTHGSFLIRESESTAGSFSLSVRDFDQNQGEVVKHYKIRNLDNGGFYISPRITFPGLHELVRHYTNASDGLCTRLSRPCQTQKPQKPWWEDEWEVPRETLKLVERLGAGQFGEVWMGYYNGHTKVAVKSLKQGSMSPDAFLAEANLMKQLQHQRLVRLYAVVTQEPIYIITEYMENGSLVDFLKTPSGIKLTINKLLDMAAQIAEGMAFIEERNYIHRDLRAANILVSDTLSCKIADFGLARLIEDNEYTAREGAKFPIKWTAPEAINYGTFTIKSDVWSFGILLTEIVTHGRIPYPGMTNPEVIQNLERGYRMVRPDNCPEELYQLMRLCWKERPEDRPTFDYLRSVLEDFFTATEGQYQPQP

As for `CNc1nc2cc3ccccc3cc2c2c1ncn2C`, the IC50 (usually the concentration that inhibits the measured activity by half) in [1] stood at 990 nM; in test [2] it was 950 nM.

For the compound `CNc1nc2cc3ccccc3cc2n2c(C)cnc12`, the half-maximal inhibitory concentration (IC50) in [3] came out at 18 nM; in test [2], 340 nM. In the test on Mus musculus [4], the Activity was 50%. The Ratio IC50 in the test filed under Homo sapiens was 13.

As to `Cn1cnc2c(NCCN)nc3cc4ccccc4cc3c21`, the concentration for half-maximal inhibition (IC50) worked out at 58 nM in test [3], 1600 nM in [1] and 5900 nM in [2].

As for `CNCCNc1nc2cc3ccccc3cc2n2c(C)cnc12`, the values for the IC50 in [3], in [1] and in test [2] were 23 nM, 390 nM and 1000 nM, respectively. Besides, the outcome in [5], in test [7] and in test [8] was inactive. The outcome with Mus musculus [6] was Active.

Consider `Cc1ccc2nc(NCCN)c3ncc(C)n3c2c1.Cl`, for which, in the test with Mus musculus [9], the Activity was 50%. In the test with Mus musculus [6], the outcome was Active.

`Cc1cnc2c(NCCN3CCCCC3)nc3cc4ccccc4cc3n12`: the figures for the IC50 in test [3] and in test [2] were 46 nM and 600 nM, respectively.

For `CNc1nc2cc3ccccc3cc2c2c(C)cnn12`, the results for the half-maximal inhibitory concentration (IC50) in test [3] and in [2] were 11 nM and 8300 nM, respectively.

Turning to `Cc1cnc2c(NCCO)nc3cc4ccccc4cc3n12`, the results for the IC50 in test [3], in test [1] and in [2] were 18 nM, 870 nM and 1400 nM, respectively. Also, in the test listed under Homo sapiens, the Ratio IC50 worked out at 48.

As to `CNCCNc1nc2cc3ccccc3cc2c2c(C)cnn12`, the results for the IC50 in [3] and in test [2] were 35 nM and 1500 nM, respectively.
